Source: ChEMBL document CHEMBL1671627, “Increasing trends in antimicrobial resistance among clinically important anaerobes and Bacteroides fragilis isolates causing nosocomial infections: emerging resistance to carbapenems” (2008)
≈ marks a conversion by molar mass, not a printed value.

Experiments:
Bacteroides caccae [1] = assay: Antibacterial activity against beta-lactamase producing Bacteroides caccae by CLSI agar dilution method; assay type: functional
Prevotella buccae [2] = assay: Antibacterial activity against Prevotella buccae assessed as resistant isolates by CLSI agar dilution method in presence of Tazobactam; assay type: functional, Segatella buccae
Method in brief: (§1)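 207 nonduplicate anaerobic blood isolates from patients with bloodstream infections at NTUH, collected January–December 2006. MICs were determined by agar dilution following CLSI guidelines. Inocula were applied with a Steers replicator onto supplemented Brucella blood agar and incubated 48 h at 35°C in an anaerobic chamber. MIC was the lowest concentration inhibiting growth. B. fragilis ATCC 25285, B. thetaiotaomicron ATCC 29741 and E. lentum ATCC 43055 served as controls in each run.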

Prevotella intermedia [3] = assay: Antibacterial activity against Prevotella intermedia assessed as resistant isolates by CLSI agar dilution method in presence of Tazobactam; assay type: functional; method in brief: as §1
Clostridium septicum = assay: Antibacterial activity against beta-lactamase producing Clostridium septicum assessed as resistant isolates by CLSI agar dilution method; assay type: functional
[4] = system: Bacteroides thetaiotaomicron; assay: Antibacterial activity against beta-lactamase producing Bacteroides thetaiotaomicron assessed as resistant isolates by CLSI agar dilution method; assay type: functional
Phocaeicola vulgatus [5] = assay: Antibacterial activity against beta-lactamase producing Bacteroides vulgatus assessed as susceptible isolates by CLSI agar dilution method; assay type: functional
Bacteroides fragilis [6] = assay: Antibacterial activity against Bacteroides fragilis assessed as resistant isolates by CLSI agar dilution method in presence of Tazobactam; assay type: functional; method in brief: as §1
Bacteroides uniformis [7] = assay: Antibacterial activity against beta-lactamase producing Bacteroides uniformis by CLSI agar dilution method; assay type: functional
[8] = system: Fusobacterium necrophorum; assay: Antibacterial activity against Fusobacterium necrophorum by CLSI agar dilution method; assay type: functional
Bacteroides uniformis [9] = assay: Antibacterial activity against beta-lactamase producing Bacteroides uniformis assessed as susceptible isolates by CLSI agar dilution method in presence of Tazobactam; assay type: functional
Method in brief: (§2)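 Agar dilution per CLSI guidelines on nonduplicate anaerobic bloodstream isolates collected at NTUH, January to December 2006. Isolates were spotted by Steers replicator onto supplemented Brucella blood agar and incubated anaerobically for 48 h at 35°C. MIC was the lowest drug concentration that inhibited growth. B. fragilis ATCC 25285, B. thetaiotaomicron ATCC 29741 and E. lentum ATCC 43055 were run as QC in each run.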

Fusobacterium mortiferum [10] = assay: Antibacterial activity against Fusobacterium mortiferum assessed as susceptible isolates by CLSI agar dilution method; assay type: functional
Veillonella parvula = assay: Antibacterial activity against Veillonella parvula by CLSI agar dilution method in presence of Tazobactam; assay type: functional; method in brief: as §2
[11] = system: Peptoniphilus asaccharolyticus; assay: Antibacterial activity against beta-lactamase producing Peptoniphilus asaccharolyticus assessed as susceptible isolates by CLSI agar dilution method in presence of Tazobactam; assay type: functional
Method in brief: (§3)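 CLSI agar dilution MICs for anaerobic blood isolates (nonduplicate) collected from bloodstream-infection patients at a Taiwanese tertiary hospital, January–December 2006. Isolates were spotted by Steers replicator onto supplemented Brucella blood agar and incubated anaerobically for 48 h at 35°C. MIC was the lowest drug concentration inhibiting growth. Each run included B. fragilis ATCC 25285, B. thetaiotaomicron ATCC 29741 and E. lentum ATCC 43055 as quality-control strains.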

[12] = system: Peptostreptococcus anaerobius; assay: Antibacterial activity against beta-lactamase producing Peptostreptococcus anaerobius assessed as susceptible isolates by CLSI agar dilution method in presence of Tazobactam; assay type: functional; method in brief: as §3
Bacteroides uniformis [13] = assay: Antibacterial activity against beta-lactamase producing Bacteroides uniformis assessed as susceptible isolates by CLSI agar dilution method; assay type: functional
Fusobacterium nucleatum [14] = assay: Antibacterial activity against Fusobacterium nucleatum by CLSI agar dilution method in presence of Tazobactam; assay type: functional; method in brief: as §2
Prevotella buccae [15] = assay: Antibacterial activity against Prevotella buccae assessed as resistant isolates by CLSI agar dilution method; assay type: functional, Segatella buccae
Finegoldia magna [16] = assay: Antibacterial activity against beta-lactamase producing Finegoldia magna assessed as susceptible isolates by CLSI agar dilution method; assay type: functional
Bacteroides caccae [17] = assay: Antibacterial activity against beta-lactamase producing Bacteroides caccae by CLSI agar dilution method in presence of Tazobactam; assay type: functional; method in brief: as §2
Fusobacterium mortiferum [18] = assay: Antibacterial activity against Fusobacterium mortiferum by CLSI agar dilution method; assay type: functional
[19] = system: Fusobacterium necrophorum; assay: Antibacterial activity against Fusobacterium necrophorum assessed as resistant isolates by CLSI agar dilution method in presence of Tazobactam; assay type: functional; method in brief: as §1
Prevotella buccae [20] = assay: Antibacterial activity against Prevotella buccae by CLSI agar dilution method; assay type: functional; details: Segatella buccae
Prevotella bivia = assay: Antibacterial activity against Prevotella bivia by CLSI agar dilution method in presence of Tazobactam; assay type: functional; method in brief: as §2
[21] = system: Peptoniphilus asaccharolyticus; assay: Antibacterial activity against beta-lactamase producing Peptoniphilus asaccharolyticus assessed as resistant isolates by CLSI agar dilution method in presence of Tazobactam; assay type: functional; method in brief: as §1
[22] = system: Clostridium paraputrificum; assay: Antibacterial activity against beta-lactamase producing Clostridium paraputrificum by CLSI agar dilution method in presence of Tazobactam; assay type: functional; method in brief: as §3
[23] = system: Peptostreptococcus anaerobius; assay: Antibacterial activity against beta-lactamase producing Peptostreptococcus anaerobius by CLSI agar dilution method in presence of Tazobactam; assay type: functional; method in brief: as §3
Clostridium tertium = assay: Antibacterial activity against beta-lactamase producing Clostridium tertium by CLSI agar dilution method in presence of clavulanate; assay type: functional; method in brief: as §3
Finegoldia magna [24] = assay: Antibacterial activity against beta-lactamase producing Finegoldia magna by CLSI agar dilution method in presence of clavulanate; assay type: functional; method in brief: as §3
Phocaeicola vulgatus [25] = assay: Antibacterial activity against beta-lactamase producing Bacteroides vulgatus assessed as resistant isolates by CLSI agar dilution method in presence of clavulanate; assay type: functional; method in brief: as §1
[26] = system: Peptostreptococcus anaerobius; assay: Antibacterial activity against beta-lactamase producing Peptostreptococcus anaerobius assessed as resistant isolates by CLSI agar dilution method in presence of clavulanate; assay type: functional; method in brief: as §1
Fusobacterium nucleatum [27] = assay: Antibacterial activity against Fusobacterium nucleatum by CLSI agar dilution method in presence of clavulanate; assay type: functional; method in brief: as §2
[28] = system: Clostridium paraputrificum; assay: Antibacterial activity against beta-lactamase producing Clostridium paraputrificum by CLSI agar dilution method in presence of clavulanate; assay type: functional; method in brief: as §3
Prevotella intermedia [29] = assay: Antibacterial activity against Prevotella intermedia assessed as resistant isolates by CLSI agar dilution method in presence of clavulanate; assay type: functional; method in brief: as §1
Fusobacterium varium = assay: Antibacterial activity against Fusobacterium varium assessed as susceptible isolates by CLSI agar dilution method in presence of clavulanate; assay type: functional; method in brief: as §2
[30] = system: Fusobacterium necrophorum; assay: Antibacterial activity against Fusobacterium necrophorum by CLSI agar dilution method in presence of clavulanate; assay type: functional; method in brief: as §2
Prevotella intermedia [31] = assay: Antibacterial activity against Prevotella intermedia by CLSI agar dilution method in presence of clavulanate; assay type: functional; method in brief: as §2
Finegoldia magna [32] = assay: Antibacterial activity against beta-lactamase producing Finegoldia magna assessed as resistant isolates by CLSI agar dilution method in presence of clavulanate; assay type: functional; method in brief: as §1
Bacteroides fragilis [33] = assay: Antibacterial activity against Bacteroides fragilis assessed as susceptible isolates by CLSI agar dilution method in presence of clavulanate; assay type: functional; method in brief: as §2

Structure (SMILES): CCN1CCN(C(=O)N[C@@H](C(=O)N[C@@H]2C(=O)N3[C@@H]2SC(C)(C)[C@@H]3C(=O)O)c2ccccc2)C(=O)C1=O [PIPERACILLIN]
- MIC50 (Bacteroides caccae [1]): > 128 µg/mL
- MIC90 (Bacteroides caccae [1]): > 128 µg/mL
- Activity (Prevotella buccae [2]): 0%
- Activity (Prevotella intermedia [3]): 0%
- Activity (Clostridium septicum): 0%
- Activity [4]: 37%
- Activity (Phocaeicola vulgatus [5]): 35%
- Activity (Bacteroides fragilis [6]): 2%
- MIC50 (Bacteroides uniformis [7]): > 128 µg/mL
- MIC90 (Bacteroides uniformis [7]): > 128 µg/mL
- MIC50 [8]: 2 µg/mL (≈ 3.86 µM)
- MIC90 [8]: 8 µg/mL (≈ 15.5 µM)
- Activity (Bacteroides uniformis [9]): 96%
- Activity (Fusobacterium mortiferum [10]): 90%
- MIC (Veillonella parvula): > 0.03 µg/mL
- Activity [11]: 97%
- Activity [12]: 97%
- Activity (Bacteroides uniformis [13]): 35%
- MIC50 (Fusobacterium nucleatum [14]): 0.5 µg/mL
- MIC90 (Fusobacterium nucleatum [14]): 2 µg/mL
- Activity (Prevotella buccae [15]): 22%
- Activity (Finegoldia magna [16]): 97%
- MIC50 (Bacteroides caccae [17]): 8 µg/mL
- MIC90 (Bacteroides caccae [17]): 16 µg/mL
- MIC50 (Fusobacterium mortiferum [18]): 2 µg/mL (≈ 3.86 µM)
- MIC90 (Fusobacterium mortiferum [18]): 8 µg/mL (≈ 15.5 µM)
- Activity [19]: 0%
- MIC50 (Prevotella buccae [20]): 16 µg/mL (≈ 30.9 µM)
- MIC90 (Prevotella buccae [20]): 128 µg/mL (≈ 247 µM)
- MIC (Prevotella bivia): 0.03 µg/mL
- MIC50 (Prevotella bivia): 0.03 µg/mL
- MIC90 (Prevotella bivia): 1 µg/mL
- Activity [21]: 0%
- MIC50 [22]: 0.5 µg/mL
- MIC90 [22]: 2 µg/mL
- MIC [23]: 0.03 µg/mL
- MIC50 [23]: 0.03 µg/mL
- MIC90 [23]: 2 µg/mL

Structure (SMILES): CC1(C)S[C@@H]2[C@H](NC(=O)[C@H](N)c3ccc(O)cc3)C(=O)N2[C@H]1C(=O)O [AMOXICILLIN]
- MIC50 (Clostridium tertium): 0.5 µg/mL
- MIC90 (Clostridium tertium): 2 µg/mL
- MIC50 (Finegoldia magna [24]): 0.25 µg/mL
- MIC90 (Finegoldia magna [24]): 2 µg/mL
- Activity (Phocaeicola vulgatus [25]): 30%
- Activity [26]: 3%
- MIC50 (Fusobacterium nucleatum [27]): 2 µg/mL
- MIC90 (Fusobacterium nucleatum [27]): 4 µg/mL
- MIC50 [28]: 0.5 µg/mL
- MIC90 [28]: 2 µg/mL
- Activity (Prevotella intermedia [29]): 6%
- Activity (Fusobacterium varium): 89%
- MIC50 [30]: 2 µg/mL
- MIC90 [30]: 4 µg/mL
- MIC50 (Prevotella intermedia [31]): 4 µg/mL
- MIC90 (Prevotella intermedia [31]): 16 µg/mL
- Activity (Finegoldia magna [32]): 3%
- Activity (Bacteroides fragilis [33]): 63%
